Data taken from ChEMBL document CHEMBL1125164, “Spiro hydantoin aldose reductase inhibitors derived from 8-aza-4-chromanones” (J Med Chem, 1990).

Key:
Rattus norvegicus [1] = assay: Tested in vivo for ability to inhibit sorbitol formation in the lens of a streptozotocinized rat model after oral administration at the dose of 1.0 mg/Kg; assay type: functional; conditions: Lens of camera-type eye
In short: (§1)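 Rats made diabetic with streptozotocin 85 mg/kg iv at 0 h. Compound given by oral gavage at 4, 7 and 24 h. Lens sorbitol measured at 27 h. Reported as mean ± SEM percent inhibition of sorbitol accumulation versus untreated diabetic controls. Student's t test on absolute sorbitol levels.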

[2] = target: Aldo-keto reductase family 1 member B1 (Homo sapiens, UniProt P15121); assay: In vitro inhibitory activity against Aldose reductase isolated from human placenta
In short: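 Human placental aldose reductase, partially purified (homogenized in 0.1 M K phosphate pH 7.0 with 5 mM 2-mercaptoethanol). Assay: 50 mM K phosphate pH 7.1, 0.4 M ammonium sulfate, 0.067 mM NADPH, 1.0 mM dl-glyceraldehyde, 25 °C. NADPH oxidation followed at 340 nm over 10 min.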

Rattus norvegicus [3] = assay: Tested in vivo for ability to inhibit sorbitol formation in the nerve of a streptozotocinized rat model after oral administration at the dose of 1.0 mg/Kg; assay type: functional
In short: (§2)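 Rats made diabetic with streptozotocin 85 mg/kg iv at 0 h. Compound given by oral gavage at 4, 7 and 24 h. Sciatic nerve sorbitol measured at 27 h. Reported as mean ± SEM percent inhibition of sorbitol accumulation versus untreated diabetic controls. Student's t test on absolute sorbitol levels.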

Rattus norvegicus [4] = assay: Tested in vivo for ability to inhibit sorbitol formation in the lens of a streptozotocinized rat model after oral administration at the dose of 0.25 mg/Kg; assay type: functional; conditions: Lens of camera-type eye; in short: as §1
Rattus norvegicus [5] = assay: Tested in vivo for ability to inhibit sorbitol formation in the nerve of a streptozotocinized rat model after oral administration at the dose of 0.25 mg/Kg; assay type: functional; in short: as §2
Rattus norvegicus [6] = assay: Tested in vivo for ability to inhibit sorbitol formation in the nerve of a streptozotocinizad rat model after oral administration at the dose of 1.0 mg/Kg; assay type: functional; in short: as §2
Rattus norvegicus [7] = assay: Tested in vivo for ability to inhibit sorbitol formation in the lens of a streptozotocinizad rat model after oral administration at the dose of 1.0 mg/Kg; assay type: functional; conditions: Lens of camera-type eye; in short: as §1
Rattus norvegicus [8] = assay: Tested in vivo for ability to inhibit sorbitol formation in the lens of a streptozotocinized rat model after oral administration at the dose of 5.0 mg/Kg; assay type: functional; conditions: Lens of camera-type eye; in short: as §1
Rattus norvegicus [9] = assay: Tested in vivo for ability to inhibit sorbitol formation in the nerve of a streptozotocinized rat model after oral administration at the dose of 5.0 mg/Kg; assay type: functional; in short: as §2
Rattus norvegicus [10] = assay: Tested in vivo for ability to inhibit sorbitol formation in the lens of a streptozotocinized rat model after oral administration at the dose of 0.1 mg/Kg; assay type: functional; conditions: Lens of camera-type eye; in short: as §1
Rattus norvegicus [11] = assay: Tested in vivo for ability to inhibit sorbitol formation in the nerve of a streptozotocinized rat model after oral administration at the dose of 0.1 mg/Kg; assay type: functional; in short: as §2
Rattus norvegicus [12] = assay: Tested in vivo for ability to inhibit sorbitol formation in the lens of a streptozotocinized rat model after oral administration at the dose of 0.5 mg/Kg; assay type: functional; conditions: Lens of camera-type eye; in short: as §1
Rattus norvegicus [13] = assay: Tested in vivo for ability to inhibit sorbitol formation in the lens of a streptozotocinized rat model after oral administration at the dose of 1.0 mg/kg; assay type: functional; conditions: Lens of camera-type eye; in short: as §1
Rattus norvegicus [14] = assay: Tested in vivo for ability to inhibit sorbitol formation in the nerve of a streptozotocinized rat model after oral administration at the dose of 0.5 mg/Kg; assay type: functional; in short: as §2
Rattus norvegicus [15] = assay: Tested in vivo for ability to inhibit sorbitol formation in the lens of a streptozotocinized rat model after oral administration at the dose of 1.5 mg/Kg; assay type: functional; conditions: Lens of camera-type eye; in short: as §1
Rattus norvegicus [16] = assay: Tested in vivo for ability to inhibit sorbitol formation in the nerve of a streptozotocinized rat model after oral administration at the dose of 0.15 mg/Kg; assay type: functional; in short: as §2
Rattus norvegicus [17] = assay: Tested in vivo for ability to inhibit sorbitol formation in the nerve of a streptozotocinized rat model after oral administration at the dose of 1.5 mg/Kg; assay type: functional; in short: as §2
Rattus norvegicus [18] = assay: Tested in vivo for ability to inhibit sorbitol formation in the lens of a streptozotocinized rat model after oral administration at the dose of 0.15 mg/Kg; assay type: functional; conditions: Lens of camera-type eye; in short: as §1
Rattus norvegicus [19] = assay: Tested in vivo for ability to inhibit sorbitol formation in the lens of a streptozotocinized rat model after oral administration at the dose of 0.75 mg/Kg; assay type: functional; conditions: Lens of camera-type eye; in short: as §1
Rattus norvegicus [20] = assay: Tested in vivo for ability to inhibit sorbitol formation in the nerve of a streptozotocinized rat model after oral administration at the dose of 0.75 mg/kg; assay type: functional; in short: as §2

SMILES: C[C@H]1C[C@@]2(NC(=O)NC2=O)c2cc(Cl)cnc2O1
- inhibition in vivo at 1 mg/kg (Rattus norvegicus [1]): -10.6%
- IC50 [2]: 3090 nM
- inhibition in vivo at 1 mg/kg (Rattus norvegicus [3]): -9.5%

SMILES: C[C@@H]1C[C@]2(NC(=O)NC2=O)c2cc(Cl)c[n+]([O-])c2O1
- IC50 [2]: 950 nM

SMILES: O=C1NC(=O)[C@@]2(CCOc3ncc(Cl)cc32)N1 (racemic)
- inhibition in vivo at 1 mg/kg (Rattus norvegicus [1]): 46.1%
- IC50 [2]: 6450 nM
- inhibition in vivo at 1 mg/kg (Rattus norvegicus [3]): 37%

SMILES: C[C@@H]1C[C@]2(NC(=O)NC2=O)c2cc(F)cnc2O1 (racemic)
- IC50 [2]: 1130 nM

SMILES: C[C@@H]1C[C@]2(NC(=O)NC2=O)c2cccnc2O1 (racemic)
- inhibition in vivo at 1 mg/kg (Rattus norvegicus [1]): 33.9%
- IC50 [2]: 7220 nM
- inhibition in vivo at 1 mg/kg (Rattus norvegicus [3]): 18.2%

SMILES: C[C@H]1C[C@]2(NC(=O)NC2=O)c2cc(Cl)cnc2O1 (racemic)
- IC50 [2]: 890 nM
- inhibition in vivo at 0.25 mg/kg (Rattus norvegicus [4]): 31.8%
- inhibition in vivo at 0.25 mg/kg (Rattus norvegicus [5]): 12.8%

SMILES: C[C@@H]1C[C@]2(NC(=O)NC2=O)c2cc(Br)cnc2O1 (racemic)
- inhibition in vivo at 1 mg/kg (Rattus norvegicus [1]): 67.4%
- IC50 [2]: 500 nM
- inhibition in vivo at 1 mg/kg (Rattus norvegicus [3]): 72.7%

SMILES: C[C@@H]1C[C@]2(NC(=O)NC2=O)c2cc(Cl)c[n+]([O-])c2O1 (racemic)
- inhibition in vivo at 1 mg/kg (Rattus norvegicus [6]): 37.6%
- IC50 [2]: 130 nM
- inhibition in vivo at 1 mg/kg (Rattus norvegicus [7]): 19.9%

SMILES: C[C@@H]1C[C@]2(NC(=O)NC2=O)c2cc(Cl)cnc2O1 (racemic; 14)
- IC50 [2]: 25 nM
- inhibition in vivo at 5 mg/kg (Rattus norvegicus [8]): 89%
- inhibition in vivo at 5 mg/kg (Rattus norvegicus [9]): 98%
- inhibition in vivo at 0.25 mg/kg (Rattus norvegicus [4]): 13%
- inhibition in vivo at 0.25 mg/kg (Rattus norvegicus [5]): 38%

SMILES: C[C@@H]1C[C@]2(NC(=O)NC2=O)c2cc(Cl)cnc2O1 (racemic; 16)
- inhibition in vivo at 0.1 mg/kg (Rattus norvegicus [10]): 13.8%
- inhibition in vivo at 0.1 mg/kg (Rattus norvegicus [11]): 8.7%
- inhibition in vivo at 0.5 mg/kg (Rattus norvegicus [12]): 55.5%
- IC50 [2]: 7.5 nM
- inhibition in vivo at 1 mg/kg (Rattus norvegicus [13]): 88.2%
- inhibition in vivo at 0.5 mg/kg (Rattus norvegicus [14]): 55.8%
- inhibition in vivo at 1 mg/kg (Rattus norvegicus [3]): 87.5%

SMILES: O=C1NC(=O)[C@@]2(CCOc3ccc(F)cc32)N1 [SORBINIL]
- inhibition in vivo at 1.5 mg/kg (Rattus norvegicus [15]): 73.4%
- inhibition in vivo at 0.15 mg/kg (Rattus norvegicus [16]): 29%
- inhibition in vivo at 1.5 mg/kg (Rattus norvegicus [17]): 90.9%
- inhibition in vivo at 0.15 mg/kg (Rattus norvegicus [18]): 12.3%
- inhibition in vivo at 0.75 mg/kg (Rattus norvegicus [19]): 44.2%
- inhibition in vivo at 0.75 mg/kg (Rattus norvegicus [20]): 72.7%
